Data from ChEMBL document CHEMBL4371075, “α-Amino Diphenyl Phosphonates as Novel Inhibitors of Escherichia coli ClpP Protease” (J Med Chem, 2019).

molecular target: ATP-dependent Clp protease proteolytic subunit (Escherichia coli (strain K12)) (UniProt P0A6G7); test: Inhibition of Escherichia coli C-terminal His6-tagged ClpP expressed Escherichia coli SG1146a at 200 uM using Suc-LY-AMC as substrate preincubated for 10 mins followed by substrate addition and measured over 1 hr by fluorescence assay relative to control
Sequence (P0A6G7 whole entry): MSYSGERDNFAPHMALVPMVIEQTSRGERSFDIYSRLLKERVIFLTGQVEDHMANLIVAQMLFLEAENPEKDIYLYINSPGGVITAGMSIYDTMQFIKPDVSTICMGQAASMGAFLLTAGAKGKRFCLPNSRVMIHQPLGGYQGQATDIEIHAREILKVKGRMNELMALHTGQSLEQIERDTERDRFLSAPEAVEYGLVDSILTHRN
Summary of the method: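 E. coli ClpP (625 nM) in 100 mM NaCl, 100 mM Hepes pH 7.5, 0.05% Brij 35, preincubated with compound (200 µM final, triplicates) 10 min at 30 °C. Suc-LY-AMC added (75 µM), fluorescence (ex 350/em 435 nm) followed over 1 h at 30 °C. Inhibition relative to 2% DMSO vehicle; Z-LY-CMK (200 µM) positive control; plates valid at Z' > 0.6.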

First: O=C(NC(CCc1ccccc1)P(=O)(Oc1ccccc1)Oc1ccccc1)OCc1ccccc1 (stereo unspecified)
Second: O=C(NC(Cc1ccccc1)P(=O)(Oc1ccccc1)Oc1ccccc1)OCc1ccccc1 (stereo unspecified)
The inhibition of the first is lower: under 1% for the first, 7% for the second.

Going from `C#CCOCCOCCOC(=O)NC(c1ccc(N2CCNCC2)cc1)P(=O)(Oc1ccccc1)Oc1ccccc1` (stereo unspecified) to `N#Cc1cc(C(NC(=O)OCc2ccccc2)P(=O)(Oc2ccccc2)Oc2ccccc2)ccc1N1CCNCC1` (stereo unspecified), the inhibition falls from 25% to 10%.

`O=C(NC(c1cc([N+](=O)[O-])ccc1Cl)P(=O)(Oc1ccccc1)Oc1ccccc1)OCc1ccccc1` (stereo unspecified) and `O=C(NC(c1cccc([N+](=O)[O-])c1)P(=O)(Oc1ccccc1)Oc1ccccc1)OCc1ccccc1` (stereo unspecified) are the same in inhibition: 6% for the first, 6% for the second.

Going from `O=C(NC(c1ccc2c(c1)OCO2)P(=O)(Oc1ccccc1)Oc1ccccc1)OCc1ccccc1` (stereo unspecified) to `Nc1cccc(C(NC(=O)OCc2ccc3c(c2)OCO3)P(=O)(Oc2ccccc2)Oc2ccccc2)c1` (stereo unspecified), the inhibition rises from 6% to 20%.

Going from `O=C(NC(Cc1cccc(O)c1)P(=O)(Oc1ccccc1)Oc1ccccc1)OCc1ccccc1` (stereo unspecified) to `O=C(NC(Cc1ccc(O)cc1)P(=O)(Oc1ccccc1)Oc1ccccc1)OCc1ccccc1` (stereo unspecified), the inhibition falls from 3% to under 1%.

Going from `O=C(NC(c1ccc2ccccc2c1)P(=O)(Oc1ccccc1)Oc1ccccc1)OCc1ccccc1` (stereo unspecified) to `Nc1ccc2cc(C(NC(=O)OCc3ccccc3)P(=O)(Oc3ccccc3)Oc3ccccc3)ccc2c1` (stereo unspecified), the inhibition falls from 51% to under 1%.

Going from `COC(=O)NC(c1cccc(N)c1)P(=O)(Oc1ccccc1)Oc1ccccc1` (stereo unspecified) to `COC(=O)NC(c1cccc(C(=N)N)c1)P(=O)(Oc1ccccc1)Oc1ccccc1` (stereo unspecified), the inhibition rises from 7% to 30%.

Compared with `O=C(NC(COCc1ccccc1)P(=O)(Oc1ccccc1)Oc1ccccc1)OCc1ccccc1` (stereo unspecified), `O=C(NC(Cc1ccc(F)cc1)P(=O)(Oc1ccccc1)Oc1ccccc1)OCc1ccccc1` (stereo unspecified) is higher in inhibition: 4% for the first, 13% for the second.

First: O=C(NC(CC1CCNCC1)P(=O)(Oc1ccccc1)Oc1ccccc1)OCc1ccccc1 (stereo unspecified)
Second: O=C(NC(C1CCNCC1)P(=O)(Oc1ccccc1)Oc1ccccc1)OCc1ccccc1 (stereo unspecified)
The inhibition of the first is lower: 16% for the first, 30% for the second.

Compared with `O=C(NC(c1cccc2ccccc12)P(=O)(Oc1ccccc1)Oc1ccccc1)OCc1ccccc1` (stereo unspecified), `CN(C)c1ccc(C(NC(=O)OCc2ccccc2)P(=O)(Oc2ccccc2)Oc2ccccc2)c2ccccc12` (stereo unspecified) is lower in inhibition: 6% for the first, under 1% for the second.

Compared with `CC(=O)Nc1ccc(OP(=O)(Oc2ccc(NC(C)=O)cc2)C(Cc2ccccc2)NC(=O)OCc2ccccc2)cc1` (stereo unspecified), `CC(=O)Nc1ccc(OP(=O)(Oc2ccc(NC(C)=O)cc2)C(Cc2ccc(C(F)(F)F)cc2)NC(=O)OCc2ccccc2)cc1` (stereo unspecified) is lower in inhibition: 9% for the first, 1% for the second.

Going from `CC(C)C[C@H](NC(=O)OCc1ccccc1)C(=O)NC(Cc1ccc(O)cc1)P(=O)(Oc1ccccc1)Oc1ccccc1` (stereo partly specified) to `Cc1ccc(CC(NC(=O)OCc2ccccc2)P(=O)(Oc2ccccc2)Oc2ccccc2)cc1` (stereo unspecified), the inhibition rises from under 1% to 7%.

Going from `COC(=O)NC(Cc1cccc(C(F)(F)F)c1)P(=O)(Oc1ccccc1)Oc1ccccc1` (stereo unspecified) to `COC(=O)NC(Cc1ccc(NC(=N)N)cc1)P(=O)(Oc1ccccc1)Oc1ccccc1` (stereo unspecified), the inhibition rises from 4% to 27%.

Compared with `COP(=O)(Oc1ccccc1)C(Cc1ccc(O)cc1)NC(=O)OCc1ccccc1` (stereo unspecified), `O=C(NC(Cc1ccc(O)cc1)P(=O)(O)Oc1ccccc1)OCc1ccccc1` (stereo unspecified) is lower in inhibition: 14% for the first, 11% for the second.

Going from `N#C[C@@H](NC(=O)OCc1ccccc1)c1cccc(N)c1` to `N#C[C@H](Cc1ccccc1)NC(=O)OCc1ccccc1`, the inhibition falls from 8% to under 1%.

Compared with `N=C(N)N1CCC(C(NC(=O)/C=C/c2ccc3c(c2)OCO3)P(=O)(Oc2ccccc2)Oc2ccccc2)CC1` (stereo unspecified), `N=C(N)N1CCC(C(NC(=O)C#Cc2ccc3c(c2)OCO3)P(=O)(Oc2ccccc2)Oc2ccccc2)CC1` (stereo unspecified) is higher in inhibition: 4% for the first, 24% for the second.

Compared with `COC(=O)NC(c1cccc2c([N+](=O)[O-])cccc12)P(=O)(Oc1ccccc1)Oc1ccccc1` (stereo unspecified), `N=C(N)Nc1cccc2c(C(NC(=O)OCc3ccccc3)P(=O)(Oc3ccccc3)Oc3ccccc3)cccc12` (stereo unspecified) is higher in inhibition: 17% for the first, 38% for the second.

Compared with `N=C(NO)c1cccc(C(Nc2ncccn2)P(=O)(Oc2ccccc2)Oc2ccccc2)c1` (stereo unspecified), `N=C(N)N1CC(C(Nc2ncccn2)P(=O)(Oc2ccccc2)Oc2ccccc2)C1` (stereo unspecified) is lower in inhibition: 23% for the first, 12% for the second.

First: N=C(N)N1CCC(C(NC(=O)c2ccco2)P(=O)(Oc2ccccc2)Oc2ccccc2)CC1 (stereo unspecified)
Second: N=C(N)N1CCC(C(NC(=O)c2cccnc2)P(=O)(Oc2ccccc2)Oc2ccccc2)CC1 (stereo unspecified)
The inhibition of the first is higher: 24% for the first, 13% for the second.

Going from `N=C(N)N1CCC(C(NC(=O)/C=C\c2ccccc2)P(=O)(Oc2ccccc2)Oc2ccccc2)CC1` (stereo unspecified) to `N=C(N)N1CCC(C(NC(=O)/C=C/c2ccccc2)P(=O)(Oc2ccccc2)Oc2ccccc2)CC1` (stereo unspecified), the inhibition rises from 11% to 18%.

First: CC(NC(=O)OCc1ccccc1)P(=O)(Oc1ccccc1)Oc1ccccc1 (stereo unspecified)
Second: CC(C)CC(NC(=O)OCc1ccccc1)P(=O)(Oc1ccccc1)Oc1ccccc1 (stereo unspecified)
The inhibition of the first is lower: 3% for the first, 4% for the second.

Going from `NCCOc1ccc(C(NC(=O)OCc2ccccc2)P(=O)(Oc2ccccc2)Oc2ccccc2)cc1` (stereo unspecified) to `N=C(N)c1ccc(C(NC(=O)OCc2ccccc2)P(=O)(Oc2ccccc2)Oc2ccccc2)cc1` (stereo unspecified), the inhibition rises from 15% to 30%.

`NCC1CCC(C(NC(=O)OCc2ccccc2)P(=O)(Oc2ccccc2)Oc2ccccc2)CC1` (stereo unspecified) and `N=C(N)NCCCC(NC(=O)OCc1ccccc1)P(=O)(Oc1ccccc1)Oc1ccccc1` (stereo unspecified) are the same in inhibition: 15% for the first, 15% for the second.

Going from `N#Cc1cccc(C(NC(=O)OCc2ccccc2)P(=O)(Oc2ccccc2)Oc2ccccc2)c1` (stereo unspecified) to `O=C(NC(c1cccnc1)P(=O)(Oc1ccccc1)Oc1ccccc1)OCc1ccccc1` (stereo unspecified), the inhibition rises from 15% to 27%.

Compared with `N=C(N)Nc1ccc(CC(NC(=O)OCc2c(F)c(F)c(F)c(F)c2F)P(=O)(Oc2ccccc2)Oc2ccccc2)cc1` (stereo unspecified), `N=C(N)Nc1ccc(C(NC(=O)OCc2c(F)c(F)c(F)c(F)c2F)P(=O)(Oc2ccccc2)Oc2ccccc2)cc1` (stereo unspecified) is higher in inhibition: 25% for the first, 48% for the second.

First: CC(C)C[C@H](NC(=O)OCc1ccccc1)C(=O)N[C@H](C#N)Cc1ccc(O)cc1
Second: N#C[C@H](Cc1ccc(O)cc1)NC(=O)OCc1ccccc1
The inhibition of the first is higher: 13% for the first, under 1% for the second.

Compared with `N=C(N)N1CCC(C(Nc2ncc(-c3ccccc3)cn2)P(=O)(Oc2ccccc2)Oc2ccccc2)CC1` (stereo unspecified), `N=C(N)N1CCC(C(NS(=O)(=O)CCOc2ccccc2)P(=O)(Oc2ccccc2)Oc2ccccc2)CC1` (stereo unspecified) is higher in inhibition: 12% for the first, 27% for the second.

Going from `COC(=O)NC(c1ccc(NC(=O)C(F)(F)F)cc1)P(=O)(Oc1ccccc1)Oc1ccccc1` (stereo unspecified) to `NCCOC(=O)NC(c1ccc(NC(=O)C(F)(F)F)cc1)P(=O)(Oc1ccccc1)Oc1ccccc1` (stereo unspecified), the inhibition rises from 64% to 73%.

Going from `COc1ccc(CC(NC(=O)OCc2ccccc2)P(=O)(Oc2ccccc2)Oc2ccccc2)cc1` (stereo unspecified) to `O=C(NC(Cc1ccc2ccccc2c1)P(=O)(Oc1ccccc1)Oc1ccccc1)OCc1ccccc1` (stereo unspecified), the inhibition falls from 6% to under 1%.

Compared with `CN(C)c1ccc(C(NC(=O)OCc2ccccc2)P(=O)(Oc2ccccc2)Oc2ccccc2)cc1NS(C)(=O)=O` (stereo unspecified), `CN(C)C(=O)Nc1ccc(C(NC(=O)OCc2ccccc2)P(=O)(Oc2ccccc2)Oc2ccccc2)cc1` (stereo unspecified) is lower in inhibition: 46% for the first, 22% for the second.

Going from `N=C(N)Nc1ccc(CC(NC(=O)OCCC(F)(F)C(F)(F)C(F)(F)C(F)(F)C(F)(C(F)(F)F)C(F)(F)F)P(=O)(Oc2ccccc2)Oc2ccccc2)cc1` (stereo unspecified) to `C#CCCCOC(=O)NC(Cc1ccc(NC(=N)N)cc1)P(=O)(Oc1ccccc1)Oc1ccccc1` (stereo unspecified), the inhibition falls from 55% to 23%.

Going from `CN(C)C(=O)Nc1ccc(CC(NC(=O)OCc2ccccc2)P(=O)(Oc2ccccc2)Oc2ccccc2)cc1` (stereo unspecified) to `CC(=O)Nc1ccc(C(NC(=O)OCc2ccccc2)P(=O)(Oc2ccccc2)Oc2ccccc2)cc1` (stereo unspecified), the inhibition falls from 9% to 8%.

First: Nc1ccc(C(NC(=O)OCCCC(F)(F)F)P(=O)(Oc2ccccc2)Oc2ccccc2)cc1 (stereo unspecified)
Second: Nc1ccc(C(NC(=O)OCCOc2ccccc2)P(=O)(Oc2ccccc2)Oc2ccccc2)cc1 (stereo unspecified)
The inhibition of the first is lower: under 1% for the first, 1% for the second.

Compared with `Nc1ccc(C(NC(=O)OCc2c(F)c(F)c(F)c(F)c2F)P(=O)(Oc2ccccc2)Oc2ccccc2)cc1` (stereo unspecified), `O=C(NC(c1ccc([N+](=O)[O-])cc1)P(=O)(Oc1ccccc1)Oc1ccccc1)OCc1ccccc1` (stereo unspecified) is higher in inhibition: 28% for the first, 71% for the second.

First: COC(=O)NC(Cc1ccc(C(F)(F)F)cc1)P(=O)(Oc1ccc(NC(C)=O)cc1)Oc1ccc(NC(C)=O)cc1 (stereo unspecified)
Second: COC(=O)NC(c1cccc(N)c1)P(=O)(Oc1ccc(NC(C)=O)cc1)Oc1ccc(NC(C)=O)cc1 (stereo unspecified)
The inhibition of the first is higher: 20% for the first, 12% for the second.

First: COc1ccc(CC(=O)NC(C2CCN(C(=N)N)CC2)P(=O)(Oc2ccccc2)Oc2ccccc2)cc1 (stereo unspecified)
Second: [N-]=[N+]=NCCOCCOC(=O)NC(Cc1ccc(NC(=N)N)cc1)P(=O)(Oc1ccccc1)Oc1ccccc1 (stereo unspecified)
The inhibition of the first is lower: 13% for the first, 68% for the second.

First: O=C(NC(c1ccc2occc2c1)P(=O)(Oc1ccccc1)Oc1ccccc1)OCc1ccccc1 (stereo unspecified)
Second: O=C(NC(c1ccc2cc(O)ccc2c1)P(=O)(Oc1ccccc1)Oc1ccccc1)OCc1ccccc1 (stereo unspecified)
The inhibition of the first is higher: 6% for the first, under 1% for the second.

Going from `CSCCC(NC(=O)[C@H](CCCCN)NC(=O)OCc1ccccc1)P(=O)(Oc1ccccc1)Oc1ccccc1` (stereo partly specified) to `CS(=O)(=O)Nc1ccc(CCC(NC(=O)OCc2ccccc2)P(=O)(Oc2ccccc2)Oc2ccccc2)cc1` (stereo unspecified), the inhibition rises from 4% to 10%.

First: O=C(NC(c1ccc(NC(=O)C(F)(F)F)cc1)P(=O)(Oc1ccccc1)Oc1ccccc1)OCc1ccccc1 (stereo unspecified)
Second: N=C(N)Nc1ccc(C(NC(=O)OCc2ccccc2)P(=O)(Oc2ccccc2)Oc2ccccc2)cc1 (stereo unspecified)
The inhibition of the first is lower: 15% for the first, 29% for the second.

Going from `N=C(N)Nc1ccc(C(NS(=O)(=O)c2ccccc2)P(=O)(Oc2ccccc2)Oc2ccccc2)cc1` (stereo unspecified) to `N=C(N)Nc1ccc(C(NS(=O)(=O)c2ccc(C(F)(F)F)cc2)P(=O)(Oc2ccccc2)Oc2ccccc2)cc1` (stereo unspecified), the inhibition falls from 29% to 27%.

In the case of `CC(=O)Nc1ccc(OP(=O)(Oc2ccc(NC(C)=O)cc2)C(NC(=O)OCc2ccccc2)c2cccc(N)c2)cc1` (stereo unspecified), the inhibition is reported as 21%.
